{"source": "paper PMC7453566", "about": "(ACS Central Science, 2020)", "key": {"[1]": {"tested_on": "citrate concentration in INS-1 cells", "assay": "Citrate quantification with Citron1 in INS-1 cells treated with glucose or BTC", "type": "cell-based, rat", "summary_of_the_method": "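INS-1 cells express the direct-response citrate biosensor in the cytosol or in mitochondria and are imaged in Krebs-Ringer buffer, with 20 mM glucose then 2 mM test compound, or test compound without glucose. Concentrations are read from in situ titration curves in digitonin-permeabilized cells (cytosol n = 62, mitochondria n = 34 cells). Each value is the average of triplicates; s.e.m. is given.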"}, "[2]": {"tested_on": "citrate concentration in HeLa cells", "assay": "Imaging of glucose- or drug-induced citrate concentration changes in HeLa cells", "type": "cell-based"}, "CF98": {"biological_target": "CF98", "type": "binding", "settings": "read-out: Kd (CF98)"}, "Citron1": {"tested_on": "Citron1", "type": "cell-based, HeLa", "settings": "read-out: in situ Kd (Citron1); n = 128", "summary_of_the_method": "(§1)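 HeLa cells (ATCC CCL-2) express the biosensor from a CMV promoter, untargeted (cytoplasmic/nuclear). Cells are imaged, permeabilized with digitonin, then titrated stepwise with citrate (0.1 to ∼20 mM) in the imaging buffer, allowing at least 250 s per step. The mean response versus citrate gives the in situ calibration curve, from 128 cells or 26 cells; s.e.m. is given.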"}, "Citroff1": {"tested_on": "Citroff1", "type": "cell-based, HeLa", "settings": "read-out: in situ Kd (Citroff1); n = 26", "summary_of_the_method": "as §1"}, "[3]": {"tested_on": "citrate concentration in INS-1 cells", "settings": "stimulatory glucose; cited from earlier work"}}, "note": "Counter-ions that a name gives are not always drawn."}
{"smiles": "O=C(O)c1cccc(C(=O)O)c1C(=O)O", "note": "[BTC, 1,2,3-benzenetricarboxylate]", "values": [{"measurement": "citrate concentration, following increase", "setting": "[1]; 2 mM BTC after glucose addition", "value": "~18", "unit": "mM"}, {"measurement": "citrate concentration, pronounced decrease after treatment", "setting": "[1]; 2 mM BTC after glucose addition, from ∼25 mM", "value": "~10", "unit": "mM"}, {"measurement": "citrate concentration after treatment", "setting": "[1]; 2 mM BTC in the absence of glucose, from ∼3 mM", "value": "less than 2 mM"}]}
{"smiles": "N#C/C(=C\\c1cn(-c2ccccc2)c2ccccc12)C(=O)O", "note": "[UK-5099, reference compound]", "values": [{"measurement": "subsequent change of Citron1 fluorescence", "setting": "[2]; HeLa mitochondria, 25 μM", "value": "sustained decrease"}, {"measurement": "transient increase of Citron1 fluorescence", "setting": "[2]; HeLa mitochondria, 25 μM, likely DMSO artifact per authors", "value": 20, "unit": "%"}]}
{"smiles": "O=C(O)CC(O)(CC(=O)O)C(=O)O", "note": "[citrate, citrate (2-hydroxypropane-1,2,3-tricarboxylate)]", "values": [{"measurement": "Kd", "setting": "CF98", "value": "~9", "unit": "mM"}, {"measurement": "Kd", "setting": "Citron1", "value": 5.7, "unit": "mM"}, {"measurement": "Kd", "setting": "Citroff1", "value": 0.13, "unit": "mM"}]}
{"smiles": "OC[C@H]1OC(O)[C@H](O)[C@@H](O)[C@@H]1O", "note": "(stereo partly drawn) [glucose]", "values": [{"measurement": "cytosolic citrate concentration change upon glucose addition", "setting": "[2]; HeLa cells starved 0.5–1 h, 20 mM glucose", "value": "substantially increased"}, {"measurement": "mitochondrial citrate change upon glucose addition", "setting": "[2]; HeLa cells starved 0.5–1 h, mitochondria-localized Citron1", "value": "initial transient decrease followed by a slower increase"}, {"measurement": "cytosolic and mitochondrial citrate concentration after treatment", "setting": "[1]; 20 mM glucose, Krebs-Ringer buffer", "value": "~25", "unit": "mM"}, {"measurement": "fold increase in the concentration of citrate", "setting": "[3]", "value": "~8", "unit": "fold"}]}
